Data: ChEMBL document CHEMBL3091449, “Synthesis and antimicrobial profile of N-substituted imidazolium oximes and their monoquaternary salts against multidrug resistant bacteria” (2013)

Key:
Type in all cases: functional
[1] = test system: Pseudomonas aeruginosa; test: Ratio of cefotaxime MIC to compound MIC for Pseudomonas aeruginosa FNSST 982
[2] = test system: Escherichia coli; test: Ratio of gentamicin MIC to compound MIC for Escherichia coli FNSST 982
[3] = test system: Pseudomonas aeruginosa; test: Ratio of gentamicin MIC to compound MIC for Pseudomonas aeruginosa FNSST 982
[4] = test system: Aeromonas hydrophila; test: Antibacterial activity against Aeromonas hydrophila FNSST 014 after 18 to 24 hrs by two-fold broth microdilution assay
In short: (§1)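 CLSI two-fold broth microdilution was used. Compounds were dissolved in DMSO, brought to 10 mg/mL in medium, then serially diluted in Mueller Hinton broth over 400–0.09 µg/mL. Overnight MHB cultures were diluted to 10^6 CFU/mL, and 10 µL was added per well. Plates were incubated 18–24 h at 37 °C, then 0.2 mg/mL INT was added for 30 min at 37 °C. MIC was the lowest concentration with no visible growth or pink colour, triplicate.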

[5] = test system: Pseudomonas aeruginosa; test: Antibacterial activity against Pseudomonas aeruginosa FNSST 982 after 18 to 24 hrs by two-fold broth microdilution assay; in short: as §1
[6] = test system: Klebsiella pneumoniae; test: Antibacterial activity against Klebsiella pneumoniae FNSST 011 after 18 to 24 hrs by two-fold broth microdilution assay; in short: as §1
[7] = test system: Escherichia coli; test: Antibacterial activity against Escherichia coli FNSST 982 after 18 to 24 hrs by two-fold broth microdilution assay; in short: as §1
[8] = test system: Clostridium perfringens; test: Antibacterial activity against Clostridium perfringens FNSST 4999 after 18 to 24 hrs by two-fold broth microdilution assay
In short: (§2)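 CLSI two-fold broth microdilution. Compounds dissolved in DMSO, 10 mg/mL stock, serially diluted to 400–0.09 µg/mL in Mueller Hinton broth. Wells inoculated with 10^6 CFU/mL bacteria and incubated 18–24 h at 37 °C. 0.2 mg/mL INT added for 30 min. MIC taken as the lowest concentration with no visible growth or pink colour. Triplicate.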

[9] = test system: Staphylococcus aureus; test: Antibacterial activity against Staphylococcus aureus ATCC 25923 after 18 to 24 hrs by two-fold broth microdilution assay; in short: as §1
[10] = test system: Enterococcus faecalis; test: Antibacterial activity against Enterococcus faecalis ATCC 29212 after 18 to 24 hrs by two-fold broth microdilution assay; in short: as §1
[11] = test system: Bacillus cereus; test: Antibacterial activity against Bacillus cereus ATCC 11778 after 18 to 24 hrs by two-fold broth microdilution assay; in short: as §1
[12] = test system: Aspergillus fumigatus; test: Antifungal activity against Aspergillus fumigatus FNSST 3833 assessed as diameter of zone of inhibition at 250 ug/disc after 72 hrs by disc diffusion method; details: FNSST 3833, 72 h, read-out: DIZ
In short: (§3)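 Fungi were grown overnight at 30 °C in Sabouraud dextrose broth to 10^4 cfu/mL, and 100 µL was spread on Sabouraud dextrose agar. 6 mm discs carried 250 µg (25 µL of a 10 mg/mL stock in 96% ethanol), with ethanol as the negative control. Incubation was at 30 °C for 48 h (yeast) or 72 h (molds). Zone diameter was read including the disc, in triplicate, mean ± SE.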

[13] = test system: Talaromyces funiculosus; test: Antifungal activity against Penicillium funiculosum FNSST 3724 assessed as diameter of zone of inhibition at 250 ug/disc after 72 hrs by disc diffusion method; details: FNSST 3724, 72 h, read-out: DIZ; in short: as §3
[14] = test system: Aeromonas hydrophila; test: Antibacterial activity against Aeromonas hydrophila FNSST 014 assessed as diameter of zone of inhibition at 250 ug/disc after 24 hrs by disc diffusion method; details: FNSST 014, 24 h, read-out: DIZ
In short: (§4)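 Bacteria were grown overnight at 37 °C in TSB to about 10^6 cfu/mL, and 100 µL was spread on Mueller Hinton agar. Sterile 6 mm discs were each loaded with 25 µL of a 10 mg/mL stock in 96% ethanol, giving 250 µg/disc. Ethanol served as the negative control. Plates were incubated 24 h at 37 °C. Inhibition zone diameter was measured including the disc, in triplicate, as mean ± SE.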

[15] = test system: Pseudomonas aeruginosa; test: Antibacterial activity against Pseudomonas aeruginosa FNSST 982 assessed as diameter of zone of inhibition at 250 ug/disc after 24 hrs by disc diffusion method; details: FNSST 982, 24 h, read-out: DIZ; in short: as §4
[16] = test system: Klebsiella pneumoniae; test: Antibacterial activity against Klebsiella pneumoniae FNSST 011 assessed as diameter of zone of inhibition at 250 ug/disc after 24 hrs by disc diffusion method; details: FNSST 011, 24 h, read-out: DIZ; in short: as §4
[17] = test system: Escherichia coli; test: Antibacterial activity against Escherichia coli FNSST 982 assessed as diameter of zone of inhibition at 250 ug/disc after 24 hrs by disc diffusion method; details: FNSST 982, 24 h, read-out: DIZ; in short: as §4
[18] = test system: Clostridium perfringens; test: Antibacterial activity against Clostridium perfringens FNSST 4999 assessed as diameter of zone of inhibition at 250 ug/disc after 24 hrs by disc diffusion method; details: FNSST 4999, 24 h, read-out: DIZ
In short: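 Disc diffusion per CLSI: 100 µL of 10^6 cfu/mL bacterial suspension spread on Mueller Hinton agar. 6 mm discs loaded with 25 µL of 10 mg/mL compound stock in 96% ethanol (250 µg/disc); ethanol as negative control. Incubated 24 h at 37 °C. Inhibition zone diameter measured in mm including the disc, triplicate, reported as mean ± SE.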

[19] = test system: Staphylococcus aureus; test: Antibacterial activity against Staphylococcus aureus ATCC 25923 assessed as diameter of zone of inhibition at 250 ug/disc after 24 hrs by disc diffusion method; details: ATCC 25923, 24 h, read-out: DIZ; in short: as §4
[20] = test system: Enterococcus faecalis; test: Antibacterial activity against Enterococcus faecalis ATCC 29212 assessed as diameter of zone of inhibition at 250 ug/disc after 24 hrs by disc diffusion method; details: ATCC 29212, 24 h, read-out: DIZ; in short: as §4
[21] = test system: Bacillus cereus; test: Antibacterial activity against Bacillus cereus ATCC 11778 assessed as diameter of zone of inhibition at 250 ug/disc after 24 hrs by disc diffusion method; details: ATCC 11778, 24 h, read-out: DIZ; in short: as §4
[22] = test system: Candida albicans; test: Antifungal activity against Candida albicans ATCC 10231 assessed as diameter of zone of inhibition at 250 ug/disc after 48 hrs by disc diffusion method; details: ATCC 10231, 48 h, read-out: DIZ; in short: as §3
[23] = test system: Pseudomonas aeruginosa; test: Ratio of meropenem MIC to compound MIC for Pseudomonas aeruginosa isolate 197
[24] = test system: Pseudomonas aeruginosa; test: Ratio of imipenem MIC to compound MIC for Pseudomonas aeruginosa isolate 197
[25] = test system: Acinetobacter baumannii; test: Ratio of meropenem MIC to compound MIC for Acinetobacter baumannii isolate 170
[26] = test system: Acinetobacter baumannii; test: Ratio of imipenem MIC to compound MIC for Acinetobacter baumannii isolate 170
[27] = test system: Pseudomonas aeruginosa; test: Antibacterial activity against GIM-1 expressing Pseudomonas aeruginosa isolate 197 after 18 to 24 hrs by two-fold broth microdilution assay; in short: as §1
[28] = test system: Acinetobacter baumannii; test: Antibacterial activity against SIM-1 expressing Acinetobacter baumannii isolate 170 after 18 to 24 hrs by two-fold broth microdilution assay; in short: as §2
[29] = test system: Escherichia coli; test: Antibacterial activity against […] expressing Escherichia coli isolate 235 after 18 to 24 hrs by two-fold broth microdilution assay; in short: as §2
[30] = test system: Escherichia coli; test: Antibacterial activity against TEM-1/SHV-12 expressing Escherichia coli isolate 237 after 18 to 24 hrs by two-fold broth microdilution assay; in short: as §2
[31] = test system: Escherichia coli; test: Antibacterial activity against […] expressing Escherichia coli isolate 4024 after 18 to 24 hrs by two-fold broth microdilution assay; in short: as §2
[32] = test system: Aeromonas caviae; test: Antibacterial activity against TEM-1/CTX-M-15 expressing Aeromonas caviae isolate 260 after 18 to 24 hrs by two-fold broth microdilution assay; in short: as §1
[33] = test system: Aeromonas caviae; test: Antibacterial activity against […] expressing Aeromonas caviae isolate 258 after 18 to 24 hrs by two-fold broth microdilution assay; in short: as §1
[34] = test system: Aeromonas hydrophila; test: Antibacterial activity against TEM-1/SHV-12 expressing Aeromonas hydrophila isolate 268 after 18 to 24 hrs by two-fold broth microdilution assay; in short: as §1
[35] = test system: Kluyvera intermedia; test: Antibacterial activity against TEM-1/SHV-12/[…] expressing Enterobacter intermedius isolate 243 after 18 to 24 hrs by two-fold broth microdilution assay; in short: as §1
[36] = test system: Enterobacter cloacae; test: Antibacterial activity against CTX-15 expressing Enterobacter cloacae isolate 51 after 18 to 24 hrs by two-fold broth microdilution assay
[37] = test system: Enterobacter cloacae; test: Antibacterial activity against TEM-1/CTX-M-15 expressing Enterobacter cloacae isolate 62 after 18 to 24 hrs by two-fold broth microdilution assay
[38] = test system: Enterobacter cloacae; test: Antibacterial activity against TEM-1/SHV-12 expressing Enterobacter cloacae isolate 306 after 18 to 24 hrs by two-fold broth microdilution assay
[39] = test system: Aeromonas hydrophila; test: Ratio of gentamicin MIC to compound MIC for Aeromonas hydrophila FNSST 014
[40] = test system: Klebsiella pneumoniae; test: Ratio of gentamicin MIC to compound MIC for Klebsiella pneumoniae FNSST 011
[41] = test system: Klebsiella pneumoniae; test: Antibacterial activity against TEM-1/SHV-12 expressing Klebsiella pneumoniae isolate 303 after 18 to 24 hrs by two-fold broth microdilution assay; in short: as §1
[42] = test system: Stenotrophomonas maltophilia; test: Antibacterial activity against […] expressing Stenotrophomonas maltophilia isolate 125 after 18 to 24 hrs by two-fold broth microdilution assay; in short: as §1

Cc1ccc(-[n+]2ccn(Cc3ccccc3)c2/C=N/O)cc1.[Br-]
Ratio [1]: 115
Ratio [2]: 2.5
Ratio [3]: 450
MIC [4]: 12.5 µg/mL
MIC [5]: 0.14 µg/mL
MIC [6]: 12.5 µg/mL
MIC [7]: 3.12 µg/mL
MIC [8]: 25 µg/mL
MIC [9]: 6.25 µg/mL
MIC [10]: 25 µg/mL
MIC [11]: 12.5 µg/mL
zone of inhibition at 250 µg/disc [12]: 20.3 mm
zone of inhibition at 250 µg/disc [13]: 18.4 mm
zone of inhibition at 250 µg/disc [14]: 16.6 mm
zone of inhibition at 250 µg/disc [15]: 20.6 mm
zone of inhibition at 250 µg/disc [16]: 16.3 mm
zone of inhibition at 250 µg/disc [17]: 17.7 mm
zone of inhibition at 250 µg/disc [18]: 20.7 mm
zone of inhibition at 250 µg/disc [19]: 18.4 mm
zone of inhibition at 250 µg/disc [20]: 14.5 mm
zone of inhibition at 250 µg/disc [21]: 12.2 mm
zone of inhibition at 250 µg/disc [22]: 20.8 mm

O/N=C/c1n(Cc2ccccc2)cc[n+]1-c1ccc(F)cc1.[Br-]
Ratio [23]: 20
Ratio [24]: 20
Ratio [25]: 20
Ratio [26]: 20
MIC [27]: 0.39 µg/mL
MIC [28]: 0.78 µg/mL
MIC [29]: 6.25 µg/mL
MIC [30]: 3.12 µg/mL
MIC [31]: 1.56 µg/mL
MIC [32]: 12.5 µg/mL
MIC [33]: 12.5 µg/mL
MIC [34]: 12.5 µg/mL
MIC [35]: 6.25 µg/mL
MIC [36]: 6.25 µg/mL
MIC [37]: 6.25 µg/mL
MIC [38]: 6.25 µg/mL
Ratio [39]: 2.5
Ratio [40]: 2.5
Ratio [2]: 2.5
MIC [41]: 12.5 µg/mL
Ratio [3]: 2.5
MIC [42]: 12.5 µg/mL
MIC [4]: 12.5 µg/mL
MIC [5]: 25 µg/mL
MIC [6]: 1.56 µg/mL
MIC [7]: 12.5 µg/mL
MIC [8]: 25 µg/mL
MIC [9]: 6.25 µg/mL
MIC [10]: 6.25 µg/mL
MIC [11]: 6.25 µg/mL
zone of inhibition at 250 µg/disc [12]: 19.4 mm
zone of inhibition at 250 µg/disc [13]: 17.9 mm
zone of inhibition at 250 µg/disc [14]: 16.5 mm
zone of inhibition at 250 µg/disc [15]: 15.9 mm
zone of inhibition at 250 µg/disc [16]: 14.7 mm
zone of inhibition at 250 µg/disc [17]: 15.3 mm
zone of inhibition at 250 µg/disc [18]: 11.4 mm
zone of inhibition at 250 µg/disc [19]: 19.9 mm
zone of inhibition at 250 µg/disc [20]: 19.6 mm
zone of inhibition at 250 µg/disc [21]: 18.3 mm
zone of inhibition at 250 µg/disc [22]: 21.9 mm

O/N=C/c1n(Cc2ccccc2)cc[n+]1-c1ccccc1.[Br-]
Ratio [2]: 10
MIC [4]: 25 µg/mL
MIC [5]: 25 µg/mL
MIC [6]: 31.2 µg/mL
MIC [7]: 3.12 µg/mL
MIC [8]: 25 µg/mL
MIC [9]: 12.5 µg/mL
MIC [10]: 25 µg/mL
MIC [11]: 25 µg/mL
zone of inhibition at 250 µg/disc [12]: 20.8 mm
zone of inhibition at 250 µg/disc [13]: 17.4 mm
zone of inhibition at 250 µg/disc [14]: 15.3 mm
zone of inhibition at 250 µg/disc [15]: 14.9 mm
zone of inhibition at 250 µg/disc [16]: 15.5 mm
zone of inhibition at 250 µg/disc [17]: 12.3 mm
zone of inhibition at 250 µg/disc [18]: 16.6 mm
zone of inhibition at 250 µg/disc [19]: 12.5 mm
zone of inhibition at 250 µg/disc [20]: 13.3 mm
zone of inhibition at 250 µg/disc [21]: 15 mm
zone of inhibition at 250 µg/disc [22]: 18.1 mm
